Legend:
Rattus norvegicus [1] = assay: Cardiotoxicity in Wistar rat assessed as hear beats per min at 10 mg/kg, iv after 10 mins by ECG analysis; format: toxicity, organism-based; design: dose 10 mg/kg, route intravenous; conditions: in vivo
Rattus norvegicus [2] = assay: Cardiotoxicity in Wistar rat assessed as QT interval at 10 mg/kg, iv after 15 mins by ECG analysis; format: toxicity, organism-based; design: dose 10 mg/kg, route intravenous; conditions: in vivo, 0.25 h
Outline: (§1)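 Male normotensive Wistar rats, 170–350 g, six per group. Compound given iv at a constant volume of 1 mL/kg. ECG was recorded just before dosing and at 1, 5 and 15 min after. PQ, QRS and QT intervals and heart rate were read from the trace. Groups were compared by one-way ANOVA.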

Rattus norvegicus [3] = assay: Cardiotoxicity in Wistar rat assessed as PQ interval at 10 mg/kg, iv after 5 mins by ECG analysis; format: toxicity, organism-based; design: dose 10 mg/kg, route intravenous; conditions: in vivo; outline: as §1
Rattus norvegicus [4] = assay: Cardiotoxicity in Wistar rat assessed as QRS interval at 10 mg/kg, iv after 15 mins by ECG analysis; format: toxicity, organism-based; design: dose 10 mg/kg, route intravenous; conditions: in vivo, 0.25 h; outline: as §1
Rattus norvegicus [5] = assay: Hypotensive activity in normotensive Wistar rat assessed as reduction of diastolic blood pressure at 1.25 mg/kg, iv after 10 mins; format: functional, Artery
Outline: (§2)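 Male normotensive Wistar rats were anaesthetised with thiopental 75 mg/kg ip. The right carotid artery was cannulated with heparinised saline for pressure recording. After 5 min of stabilisation, compound was injected into the tail vein at 1 mL/kg. Systolic and diastolic pressure were followed up to 60 min. Data are means ± SEM of 5–6 rats, analysed by one-way ANOVA.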

Rattus norvegicus [6] = assay: Hypotensive activity in normotensive Wistar rat assessed as reduction of diastolic blood pressure at 1.25 mg/kg, iv after 20 mins; format: functional, Artery; outline: as §2
Rattus norvegicus [7] = assay: Hypotensive activity in normotensive Wistar rat assessed as reduction of systolic blood pressure at 1.25 mg/kg, iv after 5 mins; format: functional, Artery
Outline: (§3)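 Male normotensive Wistar rats (170–350 g) anaesthetised with thiopental 75 mg/kg ip; right carotid artery cannulated with heparinised saline-filled polyethylene tubing for pressure recording. After a 5 min stabilisation, compound given into the caudal vein at 1 mL/kg. Systolic pressure is recorded at 0, 5, 10, 20, 30 and 60 min, and the data are reported as mean ± SEM of five to six animals, with one-way ANOVA.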

Rattus norvegicus [8] = assay: Hypotensive activity in normotensive Wistar rat assessed as reduction of diastolic blood pressure at 1.25 mg/kg, iv after 30 mins; format: functional, Artery; outline: as §2
Rattus norvegicus [9] = assay: Cardiotoxicity in Wistar rat assessed as PQ interval at 10 mg/kg, iv after 10 mins by ECG analysis; format: toxicity, organism-based; design: dose 10 mg/kg, route intravenous; conditions: in vivo
Rattus norvegicus [10] = assay: Cardiotoxicity in Wistar rat assessed as hear beats per min at 10 mg/kg, iv after 5 mins by ECG analysis; format: toxicity, organism-based; design: dose 10 mg/kg, route intravenous; conditions: in vivo; outline: as §1
Rattus norvegicus [11] = assay: Cardiotoxicity in Wistar rat assessed as QRS interval at 10 mg/kg, iv after 10 mins by ECG analysis; format: toxicity, organism-based; design: dose 10 mg/kg, route intravenous; conditions: in vivo
Rattus norvegicus [12] = assay: Hypotensive activity in normotensive Wistar rat assessed as reduction of systolic blood pressure at 1.25 mg/kg, iv after 30 mins; format: functional, Artery; outline: as §3
Rattus norvegicus [13] = assay: Cardiotoxicity in Wistar rat assessed as PQ interval at 5 mg/kg, iv after 15 mins by ECG analysis; format: toxicity, organism-based; design: dose 5 mg/kg, route intravenous; conditions: in vivo, 0.25 h; outline: as §1
Rattus norvegicus [14] = assay: Cardiotoxicity in Wistar rat assessed as QRS interval at 5 mg/kg, iv after 10 mins by ECG analysis; format: toxicity, organism-based; design: dose 5 mg/kg, route intravenous; conditions: in vivo
Rattus norvegicus [15] = assay: Cardiotoxicity in Wistar rat assessed as PQ interval at 5 mg/kg, iv after 10 mins by ECG analysis; format: toxicity, organism-based; design: dose 5 mg/kg, route intravenous; conditions: in vivo
Rattus norvegicus [16] = assay: Cardiotoxicity in Wistar rat assessed as hear beats per min at 5 mg/kg, iv after 15 mins by ECG analysis; format: toxicity, organism-based; design: dose 5 mg/kg, route intravenous; conditions: in vivo, 0.25 h; outline: as §1

SMILES	Activity (Rattus norvegicus [1])	Activity (Rattus norvegicus [2])	Activity (Rattus norvegicus [3])	Activity (Rattus norvegicus [4])	Activity (Rattus norvegicus [5])	Activity (Rattus norvegicus [6])	Activity (Rattus norvegicus [7])	Activity (Rattus norvegicus [8])	Activity (Rattus norvegicus [9])	Activity (Rattus norvegicus [10])	Activity (Rattus norvegicus [11])	Activity (Rattus norvegicus [12])	Activity (Rattus norvegicus [13])	Activity (Rattus norvegicus [14])	Activity (Rattus norvegicus [15])	Activity (Rattus norvegicus [16])
Cl.Cl.Cl.O=c1c2ccc(Cl)cc2oc2c(OCC(O)CN3CCN(CCOc4ccccc4)CC3)cccc12 (racemic)	242.43 bpm	53.2 ms	33.12 ms	20.4 ms	101.2 mmHg	97.4 mmHg	117.2 mmHg	100.6 mmHg	33.6 ms	303.69 bpm	20.32 ms	113.2 mmHg	–	–	–	–
Cl.Cl.Cl.O=c1c2ccc(Cl)cc2oc2c(OCC(O)CN3CCN(C/C=C/c4ccccc4)CC3)cccc12 (racemic)	–	–	–	–	–	–	–	–	–	–	–	–	45.2 ms	20.2 ms	46 ms	329.3 bpm
Cl.Cl.Cl.O=c1c2ccc(Cl)cc2oc2c(OCC(O)CN3CCN(Cc4ccccc4)CC3)cccc12 (racemic)	285 bpm	78.8 ms	41.9 ms	20.1 ms	–	–	–	–	41.1 ms	295.3 bpm	19.6 ms	–	–	–	–	–
Cl.Cl.O=c1c2ccccc2oc2c(OCC(O)CN3CCN(C/C=C/c4ccccc4)CC3)cccc12 (racemic)	–	–	–	–	–	–	–	–	–	–	–	–	41.7 ms	23.5 ms	41.7 ms	309 bpm

Reference: ChEMBL document CHEMBL2311390, “Synthesis and preliminary evaluation of pharmacological properties of some piperazine derivatives of xanthone” (Bioorg Med Chem, 2013)
